According to ChEMBL document CHEMBL4387708, “Enhancement of Benzothiazoles as Pteridine Reductase-1 Inhibitors for the Treatment of Trypanosomatidic Infections” (J Med Chem, 2019):

Tests used:
Trypanosoma cruzi = experiment: Growth inhibition of trypomastigote form of Trypanosoma cruzi Y infected in human U2OS cells at 50 uM measured after 72 hrs by DRAQ5 DNA dye based confocal microscopic analysis relative to control; assay type: organism-based; conditions: for inhibition at 50 µM: Trypanosoma cruzi, Y, U2OS, read-out: GI; for growth inhibition (GI): trypanosoma cruzi, 50 µM
Leishmania infantum = experiment: Growth inhibition of luciferase expressing Leishmania infantum axenic amastigotes infected in human THP1 cells at 10 uM measured after 72 hrs by steady-glo luminescence assay relative to control; assay type: organism-based; conditions: for inhibition at 10 µM: Leishmania infantum, THP-1, 72 h, read-out: GI; for growth inhibition (GI): leishmania infantum, 72 h, 10 µM
Trypanosoma brucei [1] = experiment: Inhibition of N-terminal His-tagged Trypanosoma brucei pteridine reductase 1 at 50 uM using di-hydrobiopterine as substrate measured at 1 min interval for 50 mins in presence of NADPH relative to control
Outline: (§1)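 Photometric PTR1 assay with NADPH and dihydrobiopterin substrate. H₄B formation is coupled non-enzymatically to cytochrome c reduction, read as signal increase at 550 nm.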

[2] = biological target: T1, Pteridine reductase 1 (Leishmania major) (UniProt Q01782); experiment: Inhibition of Leishmania major pteridine reductase 1 at 50 uM using di-hydrobiopterine as substrate in presence of NADPH relative to control; outline: as §1
T1 sequence (whole entry): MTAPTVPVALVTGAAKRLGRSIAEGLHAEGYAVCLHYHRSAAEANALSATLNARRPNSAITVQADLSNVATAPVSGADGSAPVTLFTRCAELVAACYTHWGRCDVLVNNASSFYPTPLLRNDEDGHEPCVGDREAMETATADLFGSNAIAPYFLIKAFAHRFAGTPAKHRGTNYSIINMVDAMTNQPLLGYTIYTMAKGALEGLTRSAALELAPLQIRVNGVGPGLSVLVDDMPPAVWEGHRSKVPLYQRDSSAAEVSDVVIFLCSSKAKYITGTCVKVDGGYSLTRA

Trypanosoma brucei [3] = experiment: Growth inhibition of Trypanosoma brucei bloodstream forms at 10 uM measured after 72 hrs by resazurin-based fluorescence assay relative to control; assay type: organism-based; conditions: for inhibition at 10 µM: Trypanosoma brucei, read-out: GI
[4] = biological target: Voltage-gated inwardly rectifying potassium channel KCNH2 (Homo sapiens, UniProt Q12809); experiment: Displacement of Tracer Red from human ERG by fluorescence polarization assay
Cytochrome P450 1A2 = biological target: T2, Cytochrome P450 1A2 (Homo sapiens, UniProt P05177); experiment: Inhibition of human CYP1A2 expressed in baculovirus infected insect cells using beetle D-luciferin as substrate preincubated for 30 mins followed by NADPH addition and measured after 30 mins by CYP450-Glo assay
T2 sequence (P05177 whole entry): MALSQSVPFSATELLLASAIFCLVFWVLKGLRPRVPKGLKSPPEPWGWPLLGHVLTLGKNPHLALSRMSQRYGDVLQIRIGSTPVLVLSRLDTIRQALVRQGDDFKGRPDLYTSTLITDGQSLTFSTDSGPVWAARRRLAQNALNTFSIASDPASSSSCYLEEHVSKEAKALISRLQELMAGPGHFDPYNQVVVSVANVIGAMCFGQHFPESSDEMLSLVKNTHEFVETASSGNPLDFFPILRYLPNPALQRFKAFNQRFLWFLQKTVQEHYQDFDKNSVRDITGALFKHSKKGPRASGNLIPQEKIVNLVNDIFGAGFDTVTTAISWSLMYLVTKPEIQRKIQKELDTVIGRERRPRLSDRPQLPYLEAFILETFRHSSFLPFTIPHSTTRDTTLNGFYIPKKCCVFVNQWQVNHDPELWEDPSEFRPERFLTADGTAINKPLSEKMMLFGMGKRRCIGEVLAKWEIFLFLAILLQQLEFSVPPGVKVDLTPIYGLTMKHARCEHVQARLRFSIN

Cytochrome P450 2C9 = Cytochrome P450 2C9 (Homo sapiens, UniProt P11712); experiment: Inhibition of human CYP2C9 expressed in baculovirus infected insect cells using beetle D-luciferin as substrate preincubated for 30 mins followed by NADPH addition and measured after 30 mins by CYP450-Glo assay
Cytochrome P450 2C19 = Cytochrome P450 2C19 (Homo sapiens, UniProt P33261); experiment: Inhibition of human CYP2C19 expressed in baculovirus infected insect cells using beetle D-luciferin as substrate preincubated for 30 mins followed by NADPH addition and measured after 30 mins by CYP450-Glo assay
Cytochrome P450 2D6 = Cytochrome P450 2D6 (Homo sapiens, UniProt P10635); experiment: Inhibition of human CYP2D6 expressed in baculovirus infected insect cells using beetle D-luciferin as substrate preincubated for 30 mins followed by NADPH addition and measured after 30 mins by CYP450-Glo assay
Cytochrome P450 3A4 = Cytochrome P450 3A4 (Homo sapiens, UniProt P08684); experiment: Inhibition of human CYP3A4 expressed in baculovirus infected insect cells using beetle D-luciferin as substrate preincubated for 30 mins followed by NADPH addition and measured after 30 mins by CYP450-Glo assay
[5] = Cytotoxicity against human A549 cells after 48 hrs by Celltiter-glo assay; assay type: cell-based
[6] = Cytotoxicity against human THP1 cells after 72 hrs by MTT assay; assay type: cell-based, THP-1; conditions: read-out: NOAEL
[7] = Cytotoxicity against human U2OS cells assessed as reduction in cell number; assay type: cell-based
[8] = Mitochondrial toxicity in human 786-O cells measured after 6 hrs by MitoTracker Red chloromethyl-X-rosamine based assay; assay type: cell-based, 786-0
[9] = Selectivity ratio of IC50 for Leishmania major pteridine reductase 1 to IC50 for N-terminal His-tagged Trypanosoma brucei pteridine reductase 1
Pteridine reductase 1 = biological target: T3, Pteridine reductase 1 (Leishmania major, UniProt Q01782); experiment: Inhibition of Leishmania major pteridine reductase 1 using di-hydrobiopterine as substrate in presence of NADPH; conditions: read-out: IC50; outline: as §1
T3 sequence (Q01782 whole entry): T1 sequence (whole entry)

[10] = Inhibition of N-terminal His-tagged Trypanosoma brucei pteridine reductase 1 using di-hydrobiopterine as substrate measured at 1 min interval for 50 mins in presence of NADPH; outline: as §1

Cytochrome P450 2C9, sequence (P11712 whole entry): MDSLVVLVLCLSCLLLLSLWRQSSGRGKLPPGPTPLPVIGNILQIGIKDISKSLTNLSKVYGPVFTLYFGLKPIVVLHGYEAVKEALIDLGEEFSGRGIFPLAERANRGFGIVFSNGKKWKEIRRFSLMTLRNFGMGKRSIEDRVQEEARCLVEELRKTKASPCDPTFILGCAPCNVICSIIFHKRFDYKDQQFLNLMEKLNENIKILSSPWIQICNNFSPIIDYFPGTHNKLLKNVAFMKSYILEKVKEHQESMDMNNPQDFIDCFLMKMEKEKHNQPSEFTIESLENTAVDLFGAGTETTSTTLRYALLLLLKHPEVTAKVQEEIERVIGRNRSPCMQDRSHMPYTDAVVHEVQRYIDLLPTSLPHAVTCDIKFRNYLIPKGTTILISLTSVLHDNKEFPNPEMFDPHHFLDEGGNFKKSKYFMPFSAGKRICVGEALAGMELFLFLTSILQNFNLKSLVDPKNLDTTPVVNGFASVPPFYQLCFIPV
Cytochrome P450 2D6, sequence (P10635 whole entry): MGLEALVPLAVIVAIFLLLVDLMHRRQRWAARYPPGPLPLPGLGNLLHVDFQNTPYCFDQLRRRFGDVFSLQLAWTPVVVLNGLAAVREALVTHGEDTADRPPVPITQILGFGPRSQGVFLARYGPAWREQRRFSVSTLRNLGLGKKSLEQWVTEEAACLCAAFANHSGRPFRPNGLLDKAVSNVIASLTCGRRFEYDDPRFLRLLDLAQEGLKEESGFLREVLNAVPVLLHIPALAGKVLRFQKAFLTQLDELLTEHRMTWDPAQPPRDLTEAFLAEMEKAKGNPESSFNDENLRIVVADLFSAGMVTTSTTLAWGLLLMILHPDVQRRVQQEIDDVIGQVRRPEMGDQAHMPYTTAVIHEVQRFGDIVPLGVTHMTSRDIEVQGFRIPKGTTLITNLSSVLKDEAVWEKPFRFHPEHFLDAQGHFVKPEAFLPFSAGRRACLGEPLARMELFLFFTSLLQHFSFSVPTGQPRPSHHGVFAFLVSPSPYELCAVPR
Voltage-gated inwardly rectifying potassium channel KCNH2, sequence (Q12809 whole entry): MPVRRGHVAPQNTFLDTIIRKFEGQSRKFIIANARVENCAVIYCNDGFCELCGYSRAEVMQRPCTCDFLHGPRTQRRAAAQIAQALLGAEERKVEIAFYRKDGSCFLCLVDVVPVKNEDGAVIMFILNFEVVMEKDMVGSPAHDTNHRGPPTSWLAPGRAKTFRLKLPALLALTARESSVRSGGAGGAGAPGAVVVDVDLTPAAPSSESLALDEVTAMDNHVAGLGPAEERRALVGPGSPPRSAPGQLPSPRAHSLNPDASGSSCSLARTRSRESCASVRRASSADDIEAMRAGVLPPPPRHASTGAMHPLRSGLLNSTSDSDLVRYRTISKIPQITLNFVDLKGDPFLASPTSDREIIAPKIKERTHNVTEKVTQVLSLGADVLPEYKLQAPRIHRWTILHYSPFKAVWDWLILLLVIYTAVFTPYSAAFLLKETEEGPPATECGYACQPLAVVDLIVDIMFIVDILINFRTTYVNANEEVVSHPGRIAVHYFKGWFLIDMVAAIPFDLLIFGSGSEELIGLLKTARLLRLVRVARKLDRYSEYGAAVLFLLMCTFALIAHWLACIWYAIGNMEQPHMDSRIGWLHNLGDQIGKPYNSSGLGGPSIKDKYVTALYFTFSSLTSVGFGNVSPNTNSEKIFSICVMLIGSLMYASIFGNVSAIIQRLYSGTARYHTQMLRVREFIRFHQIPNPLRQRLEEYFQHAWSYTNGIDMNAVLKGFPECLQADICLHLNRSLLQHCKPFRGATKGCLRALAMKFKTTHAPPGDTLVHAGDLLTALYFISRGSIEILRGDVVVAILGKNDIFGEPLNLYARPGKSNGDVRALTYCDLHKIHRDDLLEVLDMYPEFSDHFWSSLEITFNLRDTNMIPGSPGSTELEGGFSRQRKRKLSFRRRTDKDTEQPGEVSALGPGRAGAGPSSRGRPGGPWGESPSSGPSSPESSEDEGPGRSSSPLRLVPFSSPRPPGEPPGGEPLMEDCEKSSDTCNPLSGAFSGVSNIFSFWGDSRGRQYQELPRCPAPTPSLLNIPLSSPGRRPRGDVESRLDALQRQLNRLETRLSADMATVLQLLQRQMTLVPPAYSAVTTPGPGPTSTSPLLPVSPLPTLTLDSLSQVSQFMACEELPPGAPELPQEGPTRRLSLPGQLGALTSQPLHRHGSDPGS
Cytochrome P450 2C19, sequence (P33261 whole entry): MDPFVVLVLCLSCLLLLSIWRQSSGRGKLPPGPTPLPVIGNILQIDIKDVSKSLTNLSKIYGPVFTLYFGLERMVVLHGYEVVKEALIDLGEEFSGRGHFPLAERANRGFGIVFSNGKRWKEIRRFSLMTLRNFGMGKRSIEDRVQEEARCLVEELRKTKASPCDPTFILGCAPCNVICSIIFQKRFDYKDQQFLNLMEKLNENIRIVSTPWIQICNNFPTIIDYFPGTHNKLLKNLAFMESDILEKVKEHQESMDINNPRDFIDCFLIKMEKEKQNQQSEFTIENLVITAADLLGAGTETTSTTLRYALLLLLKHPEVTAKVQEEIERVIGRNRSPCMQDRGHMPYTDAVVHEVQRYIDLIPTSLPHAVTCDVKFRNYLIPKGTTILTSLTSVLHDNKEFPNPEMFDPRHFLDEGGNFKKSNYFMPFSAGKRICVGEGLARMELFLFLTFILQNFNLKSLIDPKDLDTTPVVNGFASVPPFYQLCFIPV
Cytochrome P450 3A4, sequence (P08684 whole entry): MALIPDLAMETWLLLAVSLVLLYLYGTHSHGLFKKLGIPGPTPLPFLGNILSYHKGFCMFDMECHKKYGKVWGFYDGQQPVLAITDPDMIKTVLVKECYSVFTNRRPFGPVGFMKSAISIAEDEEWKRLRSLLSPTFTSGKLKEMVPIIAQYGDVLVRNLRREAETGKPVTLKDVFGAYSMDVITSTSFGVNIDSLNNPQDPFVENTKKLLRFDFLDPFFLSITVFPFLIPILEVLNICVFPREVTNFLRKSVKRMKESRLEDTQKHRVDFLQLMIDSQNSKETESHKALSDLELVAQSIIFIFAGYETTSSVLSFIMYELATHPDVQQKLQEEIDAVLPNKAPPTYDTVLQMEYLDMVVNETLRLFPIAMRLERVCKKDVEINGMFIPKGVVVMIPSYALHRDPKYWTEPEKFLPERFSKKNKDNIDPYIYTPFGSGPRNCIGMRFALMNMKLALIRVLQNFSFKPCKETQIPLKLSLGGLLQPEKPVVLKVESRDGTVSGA

Row | SMILES | inhibition (Trypanosoma brucei [1]) [%] | inhibition [2] [%] | IC50 (Cytochrome P450 1A2) [µM] | IC50 (Cytochrome P450 2C9) [µM] | IC50 (Cytochrome P450 2C19) [µM] | IC50 (Cytochrome P450 2D6) [µM] | IC50 (Cytochrome P450 3A4) [µM] | Ratio IC50 [9] | IC50 (Pteridine reductase 1) [µM] | IC50 [10] [µM] | inhibition at 50 µM (Trypanosoma cruzi) [%] | inhibition at 10 µM (Trypanosoma brucei [3]) [%] | IC50 [4] [µM] | GI50 at 48 h [5] [µM] | MNTC at 72 h [6] [µM] | GI50 [7] [µM] | IC50 at 6 h [8] [µM] | growth inhibition (GI) (Trypanosoma cruzi) | growth inhibition (GI) (Leishmania infantum) | further results
1 | Nc1nc2ccc(OC(F)(F)F)cc2s1 [RILUZOLE] | > 60 | > 60 | – | – | – | – | – | – | 94.1 | 15.1 | – | – | – | 10 to 25 | > 25 | > 25 | > 25 | Non-Toxic | Non-Toxic | growth inhibition (GI) (Trypanosoma brucei [3]; trypanosoma brucei, 10 µM): Non-Toxic
2 | COC(=O)C1CCN(C(=O)c2ccc(CNC(=O)c3ccc4nc(N)sc4c3)cc2)CC1 | > 60 | 1.97 | > 25 | > 25 | > 25 | > 25 | > 25 | 2 to 100 | – | 21.8 | – | 24 | < 10 | > 25 | > 25 | > 25 | < 10 | Non-Toxic | Non-Toxic | –
3 | Nc1nc2ccc(C(=O)NCCc3cccs3)cc2s1 | > 60 | 18.3 | 10 to 25 | > 25 | > 25 | < 10 | > 25 | 2 to 100 | – | 7.5 | 29.8 | 17 | < 10 | > 25 | > 25 | > 25 | > 25 | – | Non-Toxic | –
4 | Nc1nc2ccc(C(=O)NCc3ccc(C(=O)NCc4ccccc4)cc3)cc2s1 | > 60 | > 60 | > 25 | – | – | – | – | – | 18.9 | 6.85 | – | 53 | > 25 | > 25 | 10 to 25 | > 25 | > 25 | Non-Toxic | Non-Toxic | –
5 | COc1ccc2nc(N)sc2c1 | 29.9 | 15.2 | 10 to 25 | > 25 | 10 to 25 | < 10 | 10 to 25 | 2 to 100 | – | – | 32.9 | 6 | < 10 | < 10 | > 25 | > 25 | < 10 | – | Non-Toxic | –
6 | COc1cc(CNC(=O)c2ccc3nc(N)sc3c2)cc(OC)c1OC | 30.8 | 67.1 | > 25 | > 25 | > 25 | > 25 | > 25 | 2 to 100 | – | – | 19.8 | 9 | > 25 | > 25 | > 25 | > 25 | > 25 | – | Non-Toxic | –
7 | N=C(N)c1ccc(OCCCCCOc2ccc(C(=N)N)cc2)cc1 [PENTAMIDINE] | – | – | > 25 | – | > 25 | 10 to 25 | – | – | – | – | – | – | – | > 25 | > 25 | – | > 25 | – | – | –
8 | Nc1nc2c(O)cc(C(=O)NCc3ccccc3)cc2s1 | 47.8 | > 60 | > 25 | > 25 | 10 to 25 | < 10 | < 10 | 2 to 100 | 2.48 | – | 28.8 | 15 | > 25 | > 25 | > 25 | > 25 | > 25 | – | – | inhibition at 10 µM (Leishmania infantum): 11%

Further lines, with some results ahead:

Row | inhibition (Trypanosoma brucei [1]) [%] | inhibition [2] [%] | IC50 (Cytochrome P450 1A2) [µM] | IC50 (Cytochrome P450 2C9) [µM] | IC50 (Cytochrome P450 2C19) [µM] | IC50 (Cytochrome P450 2D6) [µM] | IC50 (Cytochrome P450 3A4) [µM] | Ratio IC50 [9] | IC50 (Pteridine reductase 1) [µM] | IC50 [10] [µM] | SMILES | inhibition at 50 µM (Trypanosoma cruzi) [%] | inhibition at 10 µM (Trypanosoma brucei [3]) [%] | IC50 [4] [µM] | GI50 at 48 h [5] [µM] | MNTC at 72 h [6] [µM] | GI50 [7] [µM] | IC50 at 6 h [8] [µM] | growth inhibition (GI) (Trypanosoma cruzi) | growth inhibition (GI) (Leishmania infantum) | further results
9 | 36.4 | 23.3 | 10 to 25 | 10 to 25 | > 25 | 10 to 25 | 10 to 25 | 2 to 100 | – | – | COC(=O)C1CCN(C(=O)c2ccc3nc(N)sc3c2)CC1 | 64.2 | 19 | > 25 | > 25 | > 25 | > 25 | > 25 | – | – | inhibition at 10 µM (Leishmania infantum): 8%
10 | > 60 | 24.1 | > 25 | > 25 | > 25 | < 10 | 10 to 25 | 2 to 100 | – | 58.1 | Nc1nc2ccc(C(=O)N(CCO)Cc3ccccc3)cc2s1 | – | 8 | > 25 | > 25 | > 25 | > 25 | > 25 | Non-Toxic | – | inhibition at 10 µM (Leishmania infantum): 20%
11 | 16.7 | 26.9 | < 10 | > 25 | < 10 | < 10 | > 25 | 2 to 100 | – | – | CSc1ccc2nc(N)sc2c1 | 22.5 | 12 | < 10 | > 25 | > 25 | > 25 | < 10 | – | Non-Toxic | –
12 | > 60 | > 60 | > 25 | – | – | > 25 | > 25 | – | 31.9 | 3.3 | COC(=O)C1CCN(C(=O)c2ccc(COc3ccc4nc(N)sc4c3)cc2)CC1 | 27 | 52 | > 25 | > 25 | 10 to 25 | > 25 | > 25 | – | Non-Toxic | –
13 | 16.7 | 26.9 | > 25 | > 25 | < 10 | < 10 | 10 to 25 | 2 to 100 | – | – | Nc1nc2ccc(S(=O)(=O)Cc3ccc(Cl)c(Cl)c3)cc2s1 | 32.8 | 37 | > 25 | 10 to 25 | 10 to 25 | > 25 | > 25 | – | – | inhibition at 10 µM (Leishmania infantum): 21%
14 | – | – | – | – | – | – | – | – | 13.6 | 0.09 | CCc1nc(N)nc(N)c1-c1ccc(Cl)cc1 [PYRIMETHAMINE] | – | – | – | – | – | – | – | – | – | –
15 | > 60 | 27.1 | > 25 | > 25 | > 25 | 10 to 25 | > 25 | 2 to 100 | – | 57.6 | Nc1nc2ccc(S(=O)(=O)Cc3ccccc3)cc2s1 | – | 5 | > 25 | > 25 | > 25 | > 25 | > 25 | Non-Toxic | Non-Toxic | –
